Measurements of several laboratories.
Compare with care: the assays were run in different laboratories.

With `Cc1nc2ccc(OCc3ccc(C(F)(F)F)cc3)cc2[nH]1` the concentration was 2000 ng/g (male BALB/c mouse, brain; oral, 10 mg/kg, 4 h).
The concentration of `O=C1CCC(N2Cc3cc(CO)c(F)cc3C2=O)C(=O)N1` (stereo not drawn) is reported as 8.1 ng/mL (male CD-1 mouse, plasma; intravenous, 1 mg/kg, 2 h).
`CC(C)(C)S(=O)(=O)c1cc2c(Nc3ccc4scnc4c3)ncnc2cc1OCCOP(=O)(O)O` has a concentration of 21 ng/mL (BALB/c mouse, plasma; oral, 10 mg/kg, 6 h).
`CN(C)C(=O)c1cc2cnc(Nc3ccc(-c4ccc5c(=O)cc(N6CCOCC6)oc5c4)cc3)nc2n1C1CCCC1` has a concentration of 5.3 ng/g (BALB/c mouse, brain; oral, 20 mg/kg, 24 h, single dose).
For `CC(C)c1cc(C(=O)NCCN)c2cnn(C(C)C)c2n1`, the concentration was 2430 ng/mL (female BALB/c mouse, plasma; intraperitoneal, 50 mg/kg, 30 min).
For `NCc1cc2c(cc1F)C(=O)N(C1CCC(=O)NC1=O)C2` (stereo not drawn), the concentration was 81 ng/mL (male CD-1 mouse, plasma; oral, 10 mg/kg, 1 h).
For `O=C1CCC(N2Cc3cc(C4CCN(Cc5ccccc5)CC4)ccc3C2=O)C(=O)N1` (stereo not drawn), the concentration was 235 ng/mL (male CD-1 mouse, plasma; oral, 3 mg/kg, 1 h).
The concentration of `CC(C)n1ncc2c(C(=O)NCC3(C)CNC3)cc(C3CC3)nc21` is reported as 240 ng/mL (female BALB/c mouse, plasma; intraperitoneal, 50 mg/kg, 8 h).
With `CC1(C)NC(=O)N(c2ccc(F)c(S(C)(=O)=O)c2)C1=O` the concentration was 20 ng/mL (male Swiss mouse, plasma; oral, 100 mg/kg, 48 h).
For `Cc1ccc2c(c1)C(=O)[C@]1(O)CCN(c3ccc4nc(C)ccc4c3)C1=N2`, the concentration was 2500 nM (mouse, plasma; subcutaneous, 10 mg/kg, 30 min).
The concentration of `CC1(C)NC(=O)N(c2ccc(F)c(Br)c2)C1=O` is reported as 29700 ng/mL (male Swiss mouse, plasma; oral, 100 mg/kg, 1 h).
`OCc1nc2ccc(NCc3ccc(C(F)(F)F)cc3)cc2[nH]1` has a concentration of 227 ng/g (male BALB/c mouse, brain; oral, 10 mg/kg, 6 h).
